Results on 16 compounds are retold here after ChEMBL document CHEMBL4028882, “Thiazolino 2-Pyridone Amide Isosteres As Inhibitors of Chlamydia trachomatis Infectivity” (J Med Chem, 2017).

The structures appear in SMILES notation. The source made the active and inactive calls. The rule behind the calls is not given here.

Data set [1] concerns Salmonella typhimurium. Put plainly: Mutagenicity in Salmonella typhimurium TA98/TA100 assessed as revertant colonies/plate in presence of rat liver S9 fraction at 10 ug/spot after 2 to 3 days by Ames test. The class given is toxicity. To be noted: salmonella enterica subsp. enterica serovar typhimurium. The method in brief: (§1)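 Mutagenicity was screened by the spot-based Ames test procedure, with compound applied at 10 μg/spot.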

In a further data set the test system is Escherichia coli. Put plainly: Growth inhibition of Escherichia coli CCUG 17620 at 10 ug/ml after 24 hrs by disk diffusion method. An outline of the steps:
(§2)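 Disk diffusion assay of vaginal flora species (S. aureus, E. coli, L. jensenii, S. agalactiae) and the fungus C. albicans, with compound tested at 10 μg/mL.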
In general terms: A growth-free zone around the sample is the usual read-out of agar diffusion tests.

Data set [2] concerns Chlamydia trachomatis. The experiment in a line: Antimicrobial activity against Chlamydia trachomatis serovar LGV-L2 454/Bu infected in human HeLa229 cells assessed as concentration required to reduce reinfection levels by >= 95% measured 44 to 48 hrs post infection by DAPI staining-based assay. The class given is functional. An outline of the steps: (§3)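 HeLa cells were infected with C. trachomatis LGV-L2 and treated with compound. After 48 h the cells were lysed and the recovered bacteria used to infect fresh HeLa cells. Reinfection was quantified as new inclusion forming units versus cells infected with untreated bacteria. The concentration giving 95% reduction (Reinfect95) was determined from fixed concentrations of 2.5, 1.0, 0.5 and 0.25 μM.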

The subject of data set [3] is Salmonella typhimurium. Put plainly: Mutagenicity in Salmonella typhimurium TA1535/TA1538 assessed as revertant colonies/plate in absense of rat liver S9 fraction at 10 ug/spot after 2 to 3 days by Ames test. Format: toxicity. To be noted: salmonella enterica subsp. enterica serovar typhimurium. An outline of the steps: as §1
On the technique in general: The Ames test detects mutagens through reverse mutation in bacteria.

The test system of a further data set is Lactobacillus jensenii. Put plainly: Growth inhibition of Lactobacillus jensenii CCUG 33572 at 10 ug/ml after 24 hrs by disk diffusion method. An outline of the steps:
as §2

Data set [4] is described as follows: Cytotoxicity against human HeLa229 cells assessed as cell viability at 10 uM after 44 to 48 hrs by resazurin-based fluorometry relative to control. On the set-up: species or system HeLa 229. To be noted: read-out: Activity. An outline of the steps:
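HeLa host cell viability was measured with compound at 10 μM in a resazurin assay, run to exclude host toxicity as the cause of anti-infective activity.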
In general terms: Resazurin is reduced to fluorescent resorufin, in cell work by metabolically active cells.

The subject of another data set is Candida albicans. The experiment in a line: Growth inhibition of Candida albicans at 10 ug/ml after 24 hrs by disk diffusion method. An outline of the steps: as §2
The test system of data set [5] is Chlamydia trachomatis. The experiment in a line: Antimicrobial activity against Chlamydia trachomatis serovar LGV-L2 454/Bu expressing mCherry infected in human HeLa cells assessed as reduction in accumulation of BODIPY 22 in bacterial inclusions at 0.5 uM incubated for 48 hrs by BODIPY 22-based confocal microscopy.
In a further data set the test system is Staphylococcus aureus. Put plainly: Growth inhibition of Staphylococcus aureus CCUG 1800 at 10 ug/ml after 24 hrs by disk diffusion method. An outline of the steps: as §2
Data set [6] concerns Salmonella typhimurium. Put plainly: Mutagenicity in Salmonella typhimurium TA1535/TA1538 assessed as revertant colonies/plate in presence of rat liver S9 fraction at 10 ug/spot after 2 to 3 days by Ames test. The conditions noted are these: salmonella enterica subsp. enterica serovar typhimurium. The class given is toxicity. The method in brief: as §1
Data set [7] concerns Chlamydia trachomatis. The experiment in a line: Antimicrobial activity against Chlamydia trachomatis serovar LGV-L2 454/Bu infected in human HeLa229 cells at 1 uM compound treated during first 24 hrs of infection by DAPI staining-based assay. Format: functional, cell-based. An outline of the steps:
(§4)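 Time-of-addition format of the LGV-L2 HeLa infection/reinfection assay. Compound was present during the first 24 h, the second 24 h, or throughout the 48 h infection. Infectivity was then scored against untreated controls.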

In data set [8] the test system is Chlamydia trachomatis. Put plainly: Antimicrobial activity against Chlamydia trachomatis serovar LGV-L2 454/Bu infected in human HeLa229 cells assessed as reduction in reinfection levels measured 44 to 48 hrs post infection by DAPI staining-based assay. The class given is functional, cell-based. To be noted: HeLa 229. The method in brief:
as §3

Data set [9] deals with Salmonella typhimurium. The experiment in a line: Mutagenicity in Salmonella typhimurium TA98/TA100 assessed as revertant colonies/plate in absence of rat liver S9 fraction at 10 ug/spot after 2 to 3 days by Ames test. The class given is toxicity. The conditions noted are these: salmonella enterica subsp. enterica serovar typhimurium. The method in brief:
as §1

Data set [10] relates to Chlamydia trachomatis. Put plainly: Antimicrobial activity against Chlamydia trachomatis serovar D UW-3 infected in human HeLa229 cells assessed as reduction in reinfection levels measured 44 to 48 hrs post infection by DAPI staining-based assay. The class given is functional, cell-based. The conditions noted are these: serovar D UW-3, HeLa 229.
The next data set relates to Streptococcus agalactiae. The experiment in a line: Growth inhibition of Streptococcus agalactiae CCUG 4208 at 10 ug/ml after 24 hrs by disk diffusion method. An outline of the steps:
as §2

Data set [11] concerns Chlamydia trachomatis. The experiment in a line: Antimicrobial activity against Chlamydia trachomatis serovar LGV-L2 454/Bu infected in human HeLa229 cells at 1 uM compound treated during 48 hrs of infection by DAPI staining-based assay. The class given is functional, cell-based. An outline of the steps:
as §4

In the case of `Nc1c(Cc2cccc3ccccc23)c(C2CC2)c2n(c1=O)C(n1cc(-c3ccccc3)nn1)CS2` (configuration not stated), the Activity entry in the data set with Salmonella typhimurium [1] was “Non-Toxic”; with Chlamydia trachomatis [2] it was 0.25 µM; with Salmonella typhimurium [3], “Non-Toxic”; in the data set on Salmonella typhimurium [6] it was “Non-Toxic”; in the data set on Salmonella typhimurium [9], “Non-Toxic”. Besides, the “growth inhibition (GI)” value in the data set on Escherichia coli, in the data set with Lactobacillus jensenii, in the data set with Candida albicans, with Staphylococcus aureus and with Streptococcus agalactiae was “Non-Toxic” each time. For the same compound, the viability at 10 µM in data set [4] is 105%. Besides, the result in the data set on Chlamydia trachomatis [5] and in the data set with Chlamydia trachomatis [11] was Active. For the same compound, the outcome in the data set on Chlamydia trachomatis [7] was inactive. The figures for the EC50 with Chlamydia trachomatis [8] and with Chlamydia trachomatis [10] were 0.013 µM and 0.035 µM, respectively.

In the case of `O=C(NS(=O)(=O)c1ccccc1)C1CSc2c(C3CC3)c(Cc3cccc4ccccc34)cc(=O)n21` (configuration not stated), in the data set with Chlamydia trachomatis [2], the Activity is >2.5 µM. In addition, in [4], the viability at 10 µM stood at 105%.

`O=c1cc(Cc2cccc3ccccc23)c(C2CC2)c2n1C(c1ncc(-c3ccccc3)s1)CS2` (configuration not stated): the Activity in the data set on Chlamydia trachomatis [2] is >2.5 µM. Moreover, the viability at 10 µM in [4] turned out to be 97%.

On to `O=c1cc(Cc2cccc3ccccc23)c(C2CC2)c2n1C(c1nc(-c3ccccc3)n[nH]1)CS2` (configuration not stated), for which, in the data set with Chlamydia trachomatis [2], the Activity amounted to 0.5 µM. The viability at 10 µM in data set [4] stood at 98%.

For the compound `CC(C)(C)OC(=O)NC1CSc2c(C3CC3)c(Cc3cccc4ccccc34)cc(=O)n21` (configuration not stated), the Activity with Chlamydia trachomatis [2] was >2.5 µM. Besides, the viability at 10 µM in data set [4] is 105%.

`O=c1cc(Cc2cccc3ccccc23)c(C2CC2)c2n1C(n1cc(-c3ccccc3)nn1)CS2` (configuration not stated): the Activity result is “Non-Toxic” with Salmonella typhimurium [1]; 0.25 µM in the data set on Chlamydia trachomatis [2]; “Non-Toxic” in the data set on Salmonella typhimurium [3]; “Non-Toxic” with Salmonella typhimurium [6]; “Non-Toxic” in the data set with Salmonella typhimurium [9]. Moreover, the “growth inhibition (GI)” value in the data set on Escherichia coli, in the data set with Lactobacillus jensenii, in the data set with Candida albicans, in the data set with Staphylococcus aureus and in the data set with Streptococcus agalactiae was “Non-Toxic” in each case. Further, the viability at 10 µM in data set [4] is 96%. The outcome in the data set with Chlamydia trachomatis [5] and in the data set with Chlamydia trachomatis [11] was Active. Moreover, the result with Chlamydia trachomatis [7] was inactive. For the same compound, the figures for the 50% effective concentration (EC50) in the data set on Chlamydia trachomatis [8] and in the data set on Chlamydia trachomatis [10] were 0.018 µM and 0.037 µM, respectively.

Regarding `O=c1cc(Cc2cccc3ccccc23)c(C2CC2)c2n1C(c1nc(-c3ccccc3)co1)CS2` (configuration not stated), the Activity in the data set on Chlamydia trachomatis [2] was determined as 2.5 µM. For the same compound, the viability at 10 µM in [4] is 83%.

Turning to `O=C(NC1CSc2c(C3CC3)c(Cc3cccc4ccccc34)cc(=O)n21)c1ccccc1` (configuration not stated), the Activity with Chlamydia trachomatis [2] is 2.5 µM. For the same compound, in data set [4], the viability at 10 µM worked out at 114%.

For the compound `O=c1cc(Cc2cccc3ccccc23)c(C2CC2)c2n1C(c1nc(-c3ccccc3)no1)CS2` (configuration not stated), in the data set on Chlamydia trachomatis [2], the Activity is >2.5 µM. In addition, the viability at 10 µM in data set [4] is 99%.

`O=c1cc(Cc2cccc3ccccc23)c(C2CC2)c2n1C(NS(=O)(=O)c1ccccc1)CS2` (configuration not stated): the Activity in the data set on Chlamydia trachomatis [2] is >2.5 µM. Moreover, the viability at 10 µM in data set [4] was found to be 114%.

In the case of `O=c1cc(Cc2cccc3ccccc23)c(C2CC2)c2n1C(c1nc(-c3ccccc3)c[nH]1)CS2` (configuration not stated), in the data set on Chlamydia trachomatis [2], the Activity stood at 2.5 µM. In data set [4], the viability at 10 µM came out at 106%.

With `O=c1cc(Cc2cccc3ccccc23)c(C2CC2)c2n1C(c1nnc(-c3ccccc3)o1)CS2` (configuration not stated), in the data set with Chlamydia trachomatis [2], the Activity came out at 1 µM. Besides, the viability at 10 µM in data set [4] was 103%.

Regarding `Nc1c(Cc2cccc3ccccc23)c(C2CC2)c2n(c1=O)C(c1nc(-c3ccccc3)n[nH]1)CS2` (configuration not stated), in the data set on Chlamydia trachomatis [2], the Activity turned out to be 0.25 µM. In data set [4], the viability at 10 µM turned out to be 100%.

Consider `O=C(CNC(=O)C1CSc2c(C3CC3)c(Cc3cccc4ccccc34)cc(=O)n21)c1ccccc1` (configuration not stated), for which the Activity with Chlamydia trachomatis [2] is 2.5 µM. Also, the viability at 10 µM in data set [4] came out at 107%.

For the compound `Nc1c(Cc2cccc3ccccc23)c(C2CC2)c2n(c1=O)C(C(=O)Nc1ccccc1)CS2` (configuration not stated), the Activity result in the data set on Salmonella typhimurium [1], in the data set on Salmonella typhimurium [3], with Salmonella typhimurium [6] and with Salmonella typhimurium [9] was “Non-Toxic” each time.

As to `Cc1cccc(-c2n[nH]c(C3CSc4c(C5CC5)c(Cc5cccc6ccccc56)cc(=O)n43)n2)c1` (configuration not stated), the Activity with Chlamydia trachomatis [2] stood at 0.5 µM. In addition, the viability at 10 µM in data set [4] is 95%.

In general, EC50 refers to the concentration that produces a half-maximal response.
